Experimental data gathered from unrelated publications.
Protocols differ between the studies behind these lines.
BCHE: Cholinesterase (BCHE, Equus caballus, UniProt P81908)
PTGS1: Prostaglandin G/H synthase 1 (PTGS1, Ovis aries, UniProt P05979)
AGTR2: Type-2 angiotensin II receptor (AGTR2, Homo sapiens, UniProt P50052)
Ar: Androgen receptor (Ar, Rattus norvegicus, UniProt P15207)

COc1nccc(CN2Cc3cc(OC)c(OC)cc3C2=O)n1  inhibition (BCHE; enzyme activity, inhibitor, Ellman; 1 µM): 6.1%
Cc1ccc(-c2nc3ccccc3s2)c(-c2cccc(O)c2)c1  inhibition (PTGS1; enzyme activity, inhibitor, absorbance; 10 µM): 11.7%
c1ccc(C(NCCNC(c2ccccc2)c2ccccc2)c2ccccc2)cc1  inhibition (AGTR2; cell-free assay; 10 µM): 14%
COc1cc2c(cc1OC)C(=O)N(CC1CCN(Cc3cccc(C)n3)CC1)C2  inhibition (BCHE; enzyme activity, inhibitor, Ellman; 1 µM): 3.4%
Cc1ccc(-c2nc3ccccc3s2)c(-c2ccc(S(N)(=O)=O)cc2)c1  inhibition (PTGS1; enzyme activity, inhibitor, absorbance; 10 µM): 9.6%
CN(CCN1CCC(OC(=O)Nc2ccccc2-c2ccccc2)CC1)C(=O)c1ccc(CN2CCC(C(N)=O)CC2)cc1  inhibition (AGTR2; ligand displacement, radioligand; 1 µM): -4%
COc1cc2c(cc1OC)C(=O)N(CC1CCN(Cc3ccccn3)CC1)C2  inhibition (BCHE; enzyme activity, inhibitor, Ellman; 1 µM): 5.4%
Cc1ccc(-c2nc3ccccc3s2)c(-c2ccc(S(C)(=O)=O)cc2)c1  inhibition (PTGS1; enzyme activity, inhibitor, absorbance; 10 µM): 9.7%
COc1cc2c(cc1OC)C(=O)N(CC1CCN(Cc3ccncc3)CC1)C2  inhibition (BCHE; enzyme activity, inhibitor, Ellman; 1 µM): 8.2%
COc1ccc(-c2ccc(N)cc2-c2nc3ccccc3s2)cc1  inhibition (PTGS1; enzyme activity, inhibitor, absorbance; 10 µM): 65.4%
Cn1cc(-c2cc(F)cc(N3CCn4c(cc5c4CCCC5)C3=O)c2CO)cc(Nc2ccc(N3CCN(C4COC4)CC3)cn2)c1=O  inhibition (Dual specificity mitogen-activated protein kinase kinase 3 (MAP2K3, Homo sapiens, UniProt P46734); enzyme activity, inhibitor; 0.1 µM): -12%
Nc1ccc(-c2nc3ccccc3s2)c(-c2cccc(O)c2)c1  inhibition (PTGS1; enzyme activity, inhibitor, absorbance; 10 µM): 27.7%
COc1ccc2[nH]cc(CCN3Cc4cc(OC)c(OC)cc4C3=O)c2c1  inhibition (BCHE; enzyme activity, inhibitor, Ellman; 1 µM): 19%
CCCCCCCCCCCC(=O)OC[C@@H](COP(=O)(O)OCCNC(=O)c1ccc(Cn2c(=O)[nH]c3c(N)nc(OCCOC)nc32)cc1)OC(=O)CCCCCCCCCCC  inhibition (Ar; ligand displacement, radioligand; 10 µM): 55%
CN(C)Cc1ccc(-c2nc3ccccc3s2)c(-c2cccc(O)c2)c1  inhibition (PTGS1; enzyme activity, inhibitor, absorbance; 10 µM): 30.7%
COc1cc2c(cc1OC)C(=O)N(Cc1ccc(F)nc1)C2  inhibition (BCHE; enzyme activity, inhibitor, Ellman; 1 µM): -6.8%
C#Cc1n[nH]c2c(-c3cn(C(C)c4ccccn4)c(=O)[nH]c3=O)cc(F)cc12 (stereo not drawn)  inhibition (Activin receptor type-1B (ACVR1B, Homo sapiens, UniProt P36896); enzyme activity, inhibitor; 1 µM): 3.8%
Cn1cc(-c2cccc(N3CCc4c(sc5c4CC(C)(C)C5)C3=O)c2CO)cc(Nc2ccncn2)c1=O  inhibition (Serine/threonine-protein kinase MRCK alpha (CDC42BPA, Homo sapiens, UniProt Q5VT25); enzyme activity, inhibitor; 1 µM): 6%
Oc1ccc(-c2ncccc2-c2nc3ccccc3s2)cc1  inhibition (PTGS1; enzyme activity, inhibitor, absorbance; 10 µM): 12.5%
COc1cc2c(cc1OC)C(=O)N(CC1CCN(Cc3ccc(F)nc3)CC1)C2  inhibition (BCHE; enzyme activity, inhibitor, Ellman; 1 µM): -4.8%
CC(C)N1CCC[C@H]1CNC(=O)c1cn(C2CCCC2)c(=O)c2c1c1ccccc1n2C  inhibition (Ar; ligand displacement, radioligand; 10 µM): 11%
